The test system of one series is enterovirus D68. The series can be described thus: Antiviral activity against Enterovirus-D68 STL-2014-12 infected in human RD cells assessed as reduction in virus induced cytopathic effect by measuring ATP level incubated for 72 hrs by cell titer-glo luminescent cell viability assay. The format is functional, organism-based. Particulars: Enterovirus D, STL-2014-12, RD, 72 h. The procedure, abridged: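 RD cells seeded at 1.5 × 10^4/well and grown 24 h, then given 100 TCID50 virus plus compound in 3-fold dilutions (0.01–200 μM). DMSO control. Incubated 37 °C for 72 h; ATP read by CellTiter-Glo luminescence and normalized to uninfected and infected controls. EC50 is the concentration giving 50% CPE reduction. Strains: STL-2014-12, US/KY/14-18953, US/MO/14-18947, Fermon.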
(Damage to the host cells serves as the signal in cytopathic effect assays.)

Series [1] can be described thus: Selectivity index, ratio of CC50 for human RD cells to EC50 for Enterovirus-D68 STL-2014-12 infected in human RD cells to. Particulars: for selectivity ratio: RD cells, read-out: Ratio CC50/EC50. The format is toxicity, cell-based. The method in brief: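 EC50 came from a CPE reduction assay. RD cells (1.5 × 10^4 per well, grown 24 h) were infected with 100 TCID50 of the named strain and given 3-fold dilutions from 0.01 to 200 μM. After 72 h at 37 °C, ATP was read by CellTiter-Glo and normalized to infected and uninfected controls. CC50 came from uninfected cells under the same dilutions, 72 h and ATP readout. SI = CC50/EC50.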

The test system of a further series is RD. The series can be described thus: Cytotoxicity against human RD cells assessed as inhibition of cell viability by measuring ATP level incubated for 72 hrs by cell titer-glo luminescent cell viability assay. The format is functional. The method in brief: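 Uninfected RD cells seeded at 1.5 × 10^4/well and grown 24 h, then exposed to compound in 3-fold dilutions (0.01–200 μM), with DMSO as cell control. ATP read by CellTiter-Glo luminescence after 72 h; CC50 is the 50% cytotoxic concentration.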

The EC50 is the concentration giving half of the maximal effect. Usually CC50 stands for the concentration at which the toxic effect on the cells reaches its halfway point. As to `FC(F)(F)c1nc(-c2cnc3ccc(-c4ccc(N5CCOCC5)cc4)cc3c2)no1`, the EC50 in the series with enterovirus D68 stood at 33900 nM. Moreover, in series [1], the selectivity ratio was more than 1. Besides, in the series with RD, the cytotoxic concentration (CC50) was more than 22.2 µM.
`CN(C)c1ccc(-c2ccc3ncc(-c4noc(C(F)(F)F)n4)cc3c2)cc1`: in the series with enterovirus D68, the EC50 was determined as 1350 nM. The selectivity ratio in series [1] is more than 16. The CC50 in the series on RD was more than 22.2 µM.
In the same order, the values of `CCOC(=O)c1cnc2ccc(-c3ccc(C(C)C)cc3)cc2c1` are 1050 nM, more than 2 and more than 7.4 µM.
`CCCc1nc(-c2cnc3ccc(-c4ccc(N)cc4)cc3c2)no1`: the EC50 in the series with enterovirus D68 amounted to 410 nM. The selectivity ratio in series [1] is more than 2. The CC50 in the series with RD was more than 0.8 µM.
In the same order, the values of `CC(C)c1ccc(-c2ccc3ncc(-c4noc(C(F)(F)F)n4)cc3c2)cc1` are 5080 nM, more than 39 and more than 200 µM.
As for `CCc1nc(-c2cnc3ccc(-c4ccccc4)cc3c2)no1`, the EC50 with enterovirus D68 turned out to be 170 nM. In addition, in series [1], the selectivity ratio was more than 44. Moreover, in the series with RD, the half-maximal cytotoxic concentration (CC50) was more than 7.4 µM.
With `FC(F)(F)c1nc(-c2cnc3ccc(-c4ccccc4)cc3c2)no1`, the EC50 in the series on enterovirus D68 came to 750 nM. The selectivity ratio in series [1] was more than 30. Further, the CC50 in the series with RD was more than 22.2 µM.
Take `Cc1nc(-c2cnc3ccc(-c4ccc(O)cc4)cc3c2)no1`: the EC50 in the series on enterovirus D68 stood at 460 nM. For the same molecule, in series [1], the selectivity ratio is more than 5. Further, the CC50 in the series with RD was more than 2.5 µM.
In the case of `CCc1nc(-c2cnc3ccc(-c4ccc(Cl)cc4)cc3c2)no1`, the EC50 in the series with enterovirus D68 was determined as 3020 nM. Further, the selectivity ratio in series [1] is more than 7. Moreover, the CC50 in the series on RD is more than 22.2 µM.
In the case of `CCc1nc(-c2cnc3ccc(-c4ccc(O)cc4)cc3c2)no1`, in the series with enterovirus D68, the EC50 was 190 nM. Moreover, the selectivity ratio in series [1] was more than 13. Besides, the CC50 in the series with RD was more than 2.5 µM.
For the molecule `Cc1ccc(-c2ccc3ncc(-c4noc(C)n4)cc3c2)cc1`, the EC50 in the series with enterovirus D68 stood at 570 nM. The selectivity ratio in series [1] was more than 13. Moreover, the half-maximal cytotoxic concentration (CC50) with RD was more than 7.4 µM.
For the molecule `CCc1ccc(-c2ccc3ncc(-c4noc(C)n4)cc3c2)cc1`, in the series on enterovirus D68, the EC50 was 470 nM. Also, in series [1], the selectivity ratio is more than 16. For the same molecule, the CC50 in the series on RD is more than 7.4 µM.
`CCc1nc(-c2cnc3ccc(-c4ccc(C)cc4)cc3c2)no1`: the EC50 in the series with enterovirus D68 was found to be 610 nM. Moreover, the selectivity ratio in series [1] is more than 12. Besides, in the series with RD, the CC50 was more than 7.4 µM.
As to `Cc1nc(-c2cnc3ccc(-c4ccc(N)nc4)cc3c2)no1`, the concentration for a half-maximal effect (EC50) in the series with enterovirus D68 was determined as 510 nM. Also, in series [1], the selectivity ratio was more than 15. For the same molecule, the CC50 in the series with RD was more than 7.4 µM.
On to `CCCc1ccc(-c2ccc3ncc(-c4noc(C)n4)cc3c2)cc1`, for which the EC50 in the series with enterovirus D68 amounted to 780 nM. Moreover, the selectivity ratio in series [1] is more than 10. The CC50 with RD is more than 7.4 µM.
As to `CCOC(=O)c1cnc2ccc(-c3cccc(N)c3)cc2c1`, the EC50 in the series on enterovirus D68 is 6730 nM. In addition, the selectivity ratio in series [1] was more than 1. The CC50 in the series on RD was more than 7.4 µM.
In the case of `CCCc1ccc(-c2ccc3ncc(-c4noc(CC)n4)cc3c2)cc1`, the EC50 in the series on enterovirus D68 worked out at 530 nM. The selectivity ratio in series [1] was more than 14. Further, the CC50 in the series with RD was more than 7.4 µM.
Regarding `CCCCc1nc(-c2cnc3ccc(-c4ccc(N)cc4)cc3c2)no1`, the EC50 in the series with enterovirus D68 came out at 710 nM. For the same molecule, the selectivity ratio in series [1] is more than 3. For the same molecule, the CC50 with RD is more than 2.5 µM.
Take `Fc1ccc(-c2ccc3ncc(-c4noc(C(F)(F)F)n4)cc3c2)cc1`: the EC50 in the series on enterovirus D68 is 1220 nM. Further, the selectivity ratio in series [1] is more than 6. The CC50 in the series on RD is more than 7.4 µM.
Turning to `CCCCc1ccc(-c2ccc3ncc(C(=O)OCC)cc3c2)cc1`, the EC50 with enterovirus D68 stood at 850 nM. Further, the selectivity ratio in series [1] is more than 9. Also, the CC50 in the series with RD is more than 7.4 µM.
As for `CCc1nc(-c2cnc3ccc(-c4ccc(F)cc4)cc3c2)no1`, the EC50 in the series with enterovirus D68 was determined as 330 nM. Besides, in series [1], the selectivity ratio is more than 22. In addition, the CC50 in the series with RD was more than 7.4 µM.
`Nc1ccc(-c2ccc3ncc(-c4noc(C(F)(F)F)n4)cc3c2)cn1`: the EC50 with enterovirus D68 is 180 nM. Also, the selectivity ratio in series [1] was more than 14. Further, in the series on RD, the CC50 is more than 2.5 µM.
As to `CCc1nc(-c2cnc3ccc(-c4ccc(N)nc4)cc3c2)no1`, the EC50 in the series with enterovirus D68 was 120 nM. Further, the selectivity ratio in series [1] is more than 555. For the same molecule, in the series on RD, the cytotoxic concentration (CC50) was more than 66.7 µM.
For the molecule `Cc1nc(-c2cnc3ccc(-c4ccccc4)cc3c2)no1`, the EC50 in the series with enterovirus D68 was 220 nM. In series [1], the selectivity ratio was more than 11. The CC50 in the series with RD is more than 2.5 µM.
As for `CCc1nc(-c2cnc3ccc(-c4ccccc4N)cc3c2)no1`, the EC50 in the series with enterovirus D68 worked out at 2350 nM. The selectivity ratio in series [1] was 9. For the same molecule, the CC50 with RD stood at 2.35 µM.
Take `CCCCc1ccc(-c2ccc3ncc(-c4noc(C)n4)cc3c2)cc1`: the EC50 with enterovirus D68 came to 590 nM. For the same molecule, in series [1], the selectivity ratio is more than 4. Moreover, the CC50 in the series on RD is more than 2.5 µM.
As to `Cc1nc(-c2cnc3ccc(-c4ccc(N)cc4)cc3c2)no1`, the EC50 in the series on enterovirus D68 is 280 nM. Besides, the selectivity ratio in series [1] was more than 9. For the same molecule, the CC50 in the series on RD was more than 2.5 µM.
The matching figures for `CC(C)(C)c1nc(-c2cnc3ccc(-c4ccc(N)cc4)cc3c2)no1`: 4220 nM, more than 2 and more than 7.4 µM.
As for `CCc1nc(-c2cnc3ccc(-c4ccc(N)c(Cl)c4)cc3c2)no1`, the EC50 in the series on enterovirus D68 stood at 610 nM. In addition, the selectivity ratio in series [1] was more than 12. In addition, in the series with RD, the CC50 was more than 7.4 µM.
On to `CCc1nc(-c2cnc3ccc(-c4cccc(N)c4)cc3c2)no1`, for which the EC50 in the series with enterovirus D68 is 170 nM. Besides, the selectivity ratio in series [1] is more than 44. Moreover, in the series on RD, the CC50 was more than 7.4 µM.
As to `COc1ccc(-c2ccc3ncc(-c4noc(C)n4)cc3c2)cc1`, the EC50 in the series with enterovirus D68 stood at 510 nM. The selectivity ratio in series [1] was more than 131. In the series on RD, the half-maximal cytotoxic concentration (CC50) was more than 66.7 µM.
On to `FC(F)(F)c1nc(-c2cnc3ccc(-c4ccc(Cl)cc4)cc3c2)no1`, for which the EC50 in the series on enterovirus D68 came to 24300 nM. In addition, the selectivity ratio in series [1] was more than 8. For the same molecule, the CC50 with RD was more than 200 µM.
Consider `CCCc1ccc(-c2ccc3ncc(C(=O)OCC)cc3c2)cc1`, for which the EC50 in the series with enterovirus D68 was determined as 1290 nM. For the same molecule, the selectivity ratio in series [1] is more than 6. The CC50 in the series with RD is more than 7.4 µM.
With `CCc1nc(-c2cnc3ccc(-c4ccc(N5CCOCC5)cc4)cc3c2)no1`, the EC50 in the series with enterovirus D68 stood at 11800 nM. Besides, the selectivity ratio in series [1] was more than 17. Besides, the CC50 in the series on RD is more than 200 µM.
As to `CCCCc1ccc(-c2ccc3ncc(-c4noc(CC)n4)cc3c2)cc1`, the EC50 in the series with enterovirus D68 was 180 nM. The selectivity ratio in series [1] is more than 41. Besides, the CC50 in the series with RD is more than 7.4 µM.
Regarding `CC(C)c1nc(-c2cnc3ccc(-c4ccc(N)cc4)cc3c2)no1`, in the series with enterovirus D68, the EC50 is 400 nM. Moreover, the selectivity ratio in series [1] was more than 2. For the same molecule, in the series on RD, the CC50 is more than 0.8 µM.
For `CCOC(=O)c1cnc2ccc(-c3ccc(N)cc3)cc2c1`, the EC50 in the series on enterovirus D68 worked out at 470 nM. The selectivity ratio in series [1] was more than 16. The CC50 in the series on RD is more than 7.4 µM.
Consider `CCc1nc(-c2cnc3ccc(-c4ccc(NC(C)=O)cc4)cc3c2)no1`, for which, in the series on enterovirus D68, the EC50 came to 330 nM. In series [1], the selectivity ratio is more than 22. Further, the CC50 in the series on RD is more than 7.4 µM.
In the case of `Cc1ccc(-c2ccc3ncc(-c4noc(C(F)(F)F)n4)cc3c2)cc1`, the EC50 in the series on enterovirus D68 came out at 450 nM. Besides, the selectivity ratio in series [1] is more than 49. Further, the CC50 with RD is more than 22.2 µM.
Consider `CCc1nc(-c2cnc3ccc(-c4ccc(N)cc4)cc3c2)no1`, for which, in the series with enterovirus D68, the EC50 worked out at 100 nM. In addition, the “Ratio CC50/EC50” value in series [1] was more than 25. In the series with RD, the CC50 is more than 2.5 µM.
Turning to `CCOC(=O)c1cnc2ccc(-c3ccccc3N)cc2c1`, in the series on enterovirus D68, the EC50 came to 6260 nM. Also, the selectivity ratio in series [1] is more than 1. Besides, the cytotoxic concentration (CC50) in the series on RD was more than 7.4 µM.
As for `CCOC(=O)c1cnc2ccc(-c3ccccc3)cc2c1`, the EC50 in the series with enterovirus D68 was found to be 900 nM. Moreover, the selectivity ratio in series [1] was more than 8. Further, the CC50 with RD was more than 7.4 µM.
For the molecule `CCCCc1ccc(-c2ccc3ncc(-c4noc(C(F)(F)F)n4)cc3c2)cc1`, the EC50 in the series on enterovirus D68 came out at 190 nM. Further, the selectivity ratio in series [1] is more than 39. In addition, the CC50 in the series on RD is more than 7.4 µM.
As to `CCc1ccc(-c2ccc3ncc(-c4noc(CC)n4)cc3c2)cc1`, the half-maximal effective concentration (EC50) with enterovirus D68 amounted to 590 nM. Besides, the selectivity ratio in series [1] is more than 38. In addition, the CC50 in the series with RD is more than 22.2 µM.
For `CCc1nc(-c2cnc3ccc(-c4ccc(OC)cc4)cc3c2)no1`, the EC50 in the series on enterovirus D68 was determined as 190 nM. Also, the selectivity ratio in series [1] is more than 13. The CC50 in the series with RD was more than 2.5 µM.

For the origin of these results see ChEMBL document CHEMBL5214977, “Discovery and Optimization of Quinoline Analogues as Novel Potent Antivirals against Enterovirus D68” (J Med Chem, 2022).
